IC50 data for 16 compounds are collected here from ChEMBL document CHEMBL3393048, “Discovery of potent cytotoxic ortho-aryl chalcones as new scaffold targeting tubulin and mitosis with affinity-based fluorescence” (J Med Chem, 2014).

Common to all, as to type: functional, cell-based
A short description of test [1]: Antiproliferative activity against human CNE2 cells after 48 hrs by SRB method. The note with it: CNE-2, 48 h. In outline:
(§1)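 SRB assay. Cells in DMEM high glucose with 10% FBS were seeded at 5000/well and grown 24 h; a day-0 plate was fixed at that point. Compounds were added in triplicate for 48 h. IC50 came from nonlinear regression of dose–response curves from at least two independent experiments.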

The subject of another test is A549. Nature of the test: Antiproliferative activity against human A549 cells after 48 hrs by SRB method. The note with it: A549, 48 h. The method, boiled down:
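SRB assay. Cells in DMEM high glucose with 10% FBS were seeded at 5000/well and grown 24 h; a day-0 plate was fixed at that point. Compounds were added in triplicate for 48 h. Cells were fixed with TCA at 4 °C for 1 h, stained with 0.4% SRB, and the dye was solubilized in 10 mM Tris pH 10.4. OD was read at 515 nm with day-0 OD subtracted. IC50 came from nonlinear regression of dose–response curves from at least two independent experiments.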

The test system of the next test is SW480. Nature of the test: Antiproliferative activity against human SW480 cells after 48 hrs by SRB method. The note with it: SW480, 48 h. The method, boiled down:
as §1

For another test, the system named is HepG2. Nature of the test: Antiproliferative activity against human HepG2 cells after 48 hrs by SRB method. The note with it: HepG2, 48 h. The method, boiled down:
as §1

Another test concerns MCF7. Description: Antiproliferative activity against human MCF7 cells after 48 hrs by SRB method. The following applies: MCF7, 48 h. In outline: as §1

pIC50: −log10 of the molar value. A value given as a limit tells only on which side of the number the result lay.

As for `COc1cc(C(=O)/C=C/c2ccccc2-c2ccc(F)cc2)cc(OC)c1OC`, the pIC50 in test [1] is 5.42; with A549 it was 5.66; in the test on SW480 it was 5.66; in the test on HepG2 it was 4.92; in the test on MCF7, 5.04.
With `COc1cc(CNC(=O)c2ccccc2-c2ccc(F)cc2)cc(OC)c1OC`, the pIC50 (in test [1]; with A549; with SW480; with HepG2; in the test with MCF7) was under 4.30 throughout.
`O=C(/C=C/c1ccccc1-c1ccc(F)cc1)c1cccc(O)c1`: the pIC50 was 5.14 in test [1]; 5.16 in the test on A549; 5.06 with SW480; 5.38 in the test with HepG2; 5.03 in the test with MCF7.
The like results for `COc1ccc(C(=O)/C=C/c2ccccc2-c2ccc(F)cc2)cc1` were, in that order, 5.05, 5.09, 5.08, 5.20 and 5.06.
For `COc1ccc(CNC(=O)c2ccccc2-c2ccc(F)cc2)cc1OC` the same measures were under 4.30, under 4.30, under 4.30, under 4.30 and under 4.30.
`COc1ccc(C(=O)/C=C/c2ccccc2-c2ccc(F)nc2)cc1O`: the pIC50 in test [1] was 5.68; in the test on A549, 5.49; in the test on SW480, 5.80; in the test with HepG2, 5.74; with MCF7, 5.70.
For `Cc1ccc(/C=C/C(=O)c2ccccc2-c2ccc(F)cc2)o1` the same measures were 4.85, 4.51, 4.64, 4.92 and 4.64.
Take `COc1ccc(/C=C/C(=O)c2ccccc2-c2ccc(OC)c(OC)c2)cc1`: the negative-log IC50 (pIC50) in test [1] is 6.49; in the test on A549, 5.80; with SW480, 6.05; in the test on HepG2, 6.22; in the test on MCF7, 5.96.
Consider `COc1ccc(/C=C/C(=O)c2ccccc2-c2cccc(F)c2)cc1OC`, for which the pIC50 in test [1] is 6.19; in the test on A549 it was 6.48; in the test with SW480, 6.80; in the test with HepG2, 6.82; in the test with MCF7 it was 5.92.
For `COc1ccc(OC)c(/C=C/C(=O)c2ccccc2-c2ccc(F)cc2)c1` the same measures were 6.12, 5.96, 5.62, 6.28 and 5.77.
The like results for `O=C(/C=C/c1ccccc1-c1ccc(F)nc1)c1cccc(O)c1` were, in that order, 5.06, 5.16, 5.13, 5.19 and 4.92.
As for `COc1ccc(/C=C/C(=O)c2ccccc2-c2ccc(OC)c(OC)c2OC)cc1O`, the pIC50 in test [1] was 6.80; in the test on A549, 6.72; with SW480, 6.77; in the test on HepG2 it was 6.64; in the test with MCF7, 6.32.
The like results for `COc1cc(C(=O)/C=C/c2ccccc2-c2ccc(F)cc2)ccc1O` were, in that order, 5.32, 5.34, 5.38, 5.51 and 5.27.
For `COc1ccc(CNC(=O)c2ccccc2-c2ccc(F)cc2)cc1` the same measures were under 4.30, under 4.30, under 4.30, under 4.30 and under 4.30.
The like results for `COc1ccc(/C=C/C(=O)c2ccccc2-c2ccc(F)nc2)cc1` were, in that order, 6.80, 6.03, 6.48, 6.54 and 5.57.
As for `COc1ccc(C(=O)/C=C/c2ccccc2-c2ccc(F)nc2)cc1`, the pIC50 is 4.89 in test [1]; under 4.30 with A549; 5.00 with SW480; 5.09 with HepG2; 4.89 in the test on MCF7.
